Laboratory results: ChEMBL document CHEMBL4177580, “New 5-HT1A, 5HT2A and 5HT2C receptor ligands containing a picolinic nucleus: Synthesis, in vitro and in vivo pharmacological evaluation” (Bioorg Med Chem, 2017)
The source made the active and inactive calls. The rule behind the calls is not given here.

How the values were obtained:
[1] = biological target: T1, Adrenergic receptor alpha-2 (Rattus norvegicus, UniProt P22086+P19328+P22909); assay: Displacement of [3H]RX 821002 from adrenergic alpha2 receptor in rat cerebral cortex
T1 sequence (P22086 whole entry): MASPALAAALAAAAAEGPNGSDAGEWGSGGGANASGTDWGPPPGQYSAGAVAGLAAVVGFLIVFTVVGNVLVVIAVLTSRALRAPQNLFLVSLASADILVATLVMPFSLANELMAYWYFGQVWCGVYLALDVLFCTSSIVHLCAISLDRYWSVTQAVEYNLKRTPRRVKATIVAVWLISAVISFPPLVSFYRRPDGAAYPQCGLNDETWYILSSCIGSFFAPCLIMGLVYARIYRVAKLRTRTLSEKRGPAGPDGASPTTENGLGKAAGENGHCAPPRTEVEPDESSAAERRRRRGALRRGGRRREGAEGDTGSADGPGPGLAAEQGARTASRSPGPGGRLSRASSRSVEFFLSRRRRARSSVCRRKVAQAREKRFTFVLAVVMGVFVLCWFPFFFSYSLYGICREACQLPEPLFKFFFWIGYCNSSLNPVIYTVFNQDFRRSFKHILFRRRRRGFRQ
T1 sequence (P19328 whole entry): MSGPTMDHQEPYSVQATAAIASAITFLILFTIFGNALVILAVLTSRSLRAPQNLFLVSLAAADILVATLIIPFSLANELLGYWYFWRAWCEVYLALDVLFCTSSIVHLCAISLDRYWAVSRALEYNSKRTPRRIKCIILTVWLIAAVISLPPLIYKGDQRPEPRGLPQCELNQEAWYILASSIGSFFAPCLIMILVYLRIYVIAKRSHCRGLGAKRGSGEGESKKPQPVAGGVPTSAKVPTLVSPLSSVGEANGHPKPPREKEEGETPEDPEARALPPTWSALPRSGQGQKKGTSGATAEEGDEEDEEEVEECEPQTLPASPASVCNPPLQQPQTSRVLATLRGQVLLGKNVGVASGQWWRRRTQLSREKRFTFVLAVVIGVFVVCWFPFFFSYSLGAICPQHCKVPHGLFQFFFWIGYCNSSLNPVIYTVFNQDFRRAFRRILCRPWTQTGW
T1 sequence (P22909 whole entry): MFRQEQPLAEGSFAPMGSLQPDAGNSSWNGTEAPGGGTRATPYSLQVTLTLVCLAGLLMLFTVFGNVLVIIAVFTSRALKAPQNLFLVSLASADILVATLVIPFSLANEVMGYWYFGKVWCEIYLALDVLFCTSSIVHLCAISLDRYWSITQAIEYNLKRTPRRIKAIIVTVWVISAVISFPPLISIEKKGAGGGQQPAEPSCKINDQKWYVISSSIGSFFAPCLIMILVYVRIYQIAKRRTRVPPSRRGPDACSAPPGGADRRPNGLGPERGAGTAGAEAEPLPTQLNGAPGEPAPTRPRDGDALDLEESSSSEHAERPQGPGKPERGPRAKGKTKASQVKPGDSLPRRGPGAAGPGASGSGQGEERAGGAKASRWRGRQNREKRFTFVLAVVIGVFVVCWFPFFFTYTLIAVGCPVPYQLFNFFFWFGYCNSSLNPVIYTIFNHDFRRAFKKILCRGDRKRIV

[2] = biological target: D(1A) dopamine receptor (Homo sapiens, UniProt P21728); assay: Displacement of [3H]SCH-23390 from human recombinant dopamine D1 receptor expressed in CHO cells; format: cell-based
[3] = system: Mus musculus; assay: Toxicity in Swiss albino mouse assessed as induction of impairment of motor coordination by measuring reduction in time spent on rota-rod at 60 mg/kg, ip dosed 60 mins before test by rotarod test; format: organism-based; settings: in vivo, 1 h
How it was run: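 Rotarod in male Swiss mice, i.p. dosing 60 min pre-test: impairment is inability to stay 1 min on a rod turning at 18 rpm, after 3 days of daily training. Mean ± SEM of 2 independent experiments; one-way ANOVA with Dunnett's.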

[4] = system: Mus musculus; assay: Anxiolytic-like activity in Swiss albino mouse assessed as increase in time spent in open arms at 3.75 to 15 mg/kg measured for 5 mins test period by elevated plus maze test; format: functional, organism-based

Chain of D(1A) dopamine receptor (P21728 whole entry): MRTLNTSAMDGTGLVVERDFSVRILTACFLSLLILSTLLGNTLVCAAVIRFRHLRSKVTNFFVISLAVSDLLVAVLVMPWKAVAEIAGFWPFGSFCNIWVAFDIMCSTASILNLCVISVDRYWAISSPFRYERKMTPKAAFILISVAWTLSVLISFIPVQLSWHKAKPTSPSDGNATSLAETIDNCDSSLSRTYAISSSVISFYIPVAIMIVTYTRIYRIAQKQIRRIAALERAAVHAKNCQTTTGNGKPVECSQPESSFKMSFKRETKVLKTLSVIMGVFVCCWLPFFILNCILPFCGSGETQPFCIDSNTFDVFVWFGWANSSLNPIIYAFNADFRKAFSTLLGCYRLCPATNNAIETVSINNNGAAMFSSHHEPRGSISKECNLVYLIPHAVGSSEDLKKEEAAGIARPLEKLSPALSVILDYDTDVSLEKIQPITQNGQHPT

- Ki [1]: 4200 nM
- Ki [2]: 610 nM
SMILES: O=C(NCCN1CCN(c2ccc(Cl)c(Cl)c2)CC1)c1ccccn1
- Activity [3]: Toxic
- Activity [4]: Active
